For test [1], the system named is SH-SY5Y. Put plainly: Induction of cell differentiation in human SH-SY5Y cells assessed as neural-like differentiation at 10 uM after 6 days using beta3-tubulin and NF200 staining by microscopic analysis. Format: functional, cell-based. In short, it runs like this: (§1)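 SH-SY5Y grown on BME-coated glass coverslips at 1×10⁴ cells/cm², treated from 24 h for 6 days, medium changed every 48 h. Controls were untreated cells and RA 10 microM. Cells fixed in 4% PFA, immunostained overnight at 4 °C for βIII-tubulin and NF200, and counterstained with Hoechst. Imaged at 20×; immunoreactive area normalized to cell number, mean ± SD.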

In test [2] the test system is SH-SY5Y. Nature of the test: Cytotoxicity against human SH-SY5Y cells at 10 uM after 48 hrs by MTT assay. Type of test: functional, cell-based.
Test [3] can be described thus: Cytotoxicity against human SH-SY5Y cells after 24 hrs by MTT assay. In general terms: Tetrazolium assays rely on reduction of a dye to a coloured formazan, in cell work by metabolically active cells.
The nature of test [4]: Cytotoxicity against human SH-SY5Y cells assessed as doubling time at 10 uM after 24 to 72 hrs by trypan blue exclusion assay (reference value: 34.9 hrs). Type of test: functional.
Test [5] concerns SH-SY5Y. Put plainly: Cytotoxicity against human SH-SY5Y cells at 10 uM after 72 to 96 hrs by MTT assay. Type of test: functional, cell-based.
The subject of test [6] is SH-SY5Y. Nature of the test: Cytotoxicity against human SH-SY5Y cells assessed as doubling time at 10 uM after 24 to 96 hrs by trypan blue exclusion assay (reference value: 34.9 hrs). Type of test: functional, cell-based.
For test [7], the system named is SH-SY5Y. Nature of the test: Induction of cell differentiation in human SH-SY5Y cells assessed as neural-like differentiation at 7.5 uM after 6 days using beta3-tubulin and NF200 staining by microscopic analysis. Format: functional, cell-based. In short, it runs like this:
as §1

A short description of test [8]: Cytotoxicity against human SH-SY5Y cells assessed as doubling time at 7.5 uM after 24 to 72 hrs by trypan blue exclusion assay (reference value: 34.9 hrs). Format: functional.
Test [9] has as its system SH-SY5Y. Nature of the test: Cytotoxicity against human SH-SY5Y cells assessed as doubling time at 7.5 uM after 24 to 96 hrs by trypan blue exclusion assay (reference value: 34.9 hrs). Format: functional, cell-based.
The test system of test [10] is SH-SY5Y. Nature of the test: Cytotoxicity against human SH-SY5Y cells at 7.5 uM after 72 to 96 hrs by MTT assay. Format: functional, cell-based.

Activity calls are given as the source filed them. The rule behind the calls is not given here.

Regarding `CC1=C(/C=C/C(C)=C/CNC(=O)/C=C2/CC(=O)N2)C(C)(C)CCC1`, the result in the test with SH-SY5Y [1], in the test with SH-SY5Y [2] and in the test on SH-SY5Y [5] was Active. For the same compound, inhibition in test [3] was half-maximal at 38 µM (IC50). Besides, the Time in test [4] amounted to 39.78 h. In the test on SH-SY5Y [6], the outcome was inactive.
Consider `CC1=C(/C=C/C(C)=C/C=C/C(C)=C/C(=O)O)C(C)(C)CCC1`, for which the result with SH-SY5Y [1] was Active.
For the compound `CC1=C(/C=C/C(C)=C\CNC(=O)/C=C2/CC(=O)N2)C(C)(C)CCC1`, the result in the test on SH-SY5Y [1], with SH-SY5Y [2] and in the test on SH-SY5Y [5] was Active. In [3], the IC50 (in general, the concentration at which inhibition is half-maximal) turned out to be 35 µM. For the same compound, the Time in test [4] was 51.25 h. In addition, in the test with SH-SY5Y [6], the outcome was inactive.
As for `CSN1C(=O)CC1CC/C=C/C(=O)Nc1ccccc1` (stereo not drawn), the outcome in the test on SH-SY5Y [7] and in the test on SH-SY5Y [9] was inactive. Besides, in test [8], the Time is 39 h. In test [3], the IC50 amounted to 10 µM. Besides, in the test with SH-SY5Y [10], the result was Active.

Values taken from ChEMBL document CHEMBL3085771, “Azetidinone-retinoid hybrids: synthesis and differentiative effects” (Eur J Med Chem, 2013).
